Assay results: ChEMBL document CHEMBL5226356, “Ring Size as an Independent Variable in Cyclooligomeric Depsipeptide Antiarrhythmic Activity” (ACS Med Chem Lett, 2021)
Calls of active or inactive are those of the source. No cut-off for these calls is given here.

Experiments:
[1] = target: Ryanodine receptor 2 (Mus musculus) (UniProt E9Q401); assay: Inhibition of RyR2 in Casq2 gene knockout mouse cardiomyocytes assessed as reduction in calcium sparks frequency at 25 uM incubated for 10 mins; assay type: cell-based; details: Cardiomyocyte
Method in brief: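 Isolated ventricular cardiomyocytes permeabilized with saponin, which opens the sarcolemma but leaves the SR membrane intact. Cells incubated 10 min with 25 μM compound or DMSO vehicle. RyR2 activity read as spontaneous Ca2+ spark frequency and compared to vehicle; statistics by one-way ANOVA with Tukey's posthoc test.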

Ryanodine receptor 2 = Ryanodine receptor 2 (Mus musculus, UniProt E9Q401); assay: Inhibition of RyR2 in Casq2 gene knockout mouse cardiomyocytes assessed as reduction in calcium sparks frequency incubated for 30 mins; assay type: cell-based, Cardiomyocyte
Method in brief: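 Saponin-permeabilized isolated ventricular cardiomyocytes (sarcolemma opened, SR membrane intact) incubated 30 min with compound across a concentration range for concentration-response curves. Read-out is frequency of spontaneous Ca2+ sparks, used as a measure of RyR2 activity. DMSO served as vehicle.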

[2] = Kinetic solubility of the compound in phosphate buffer at pH 7.4 at 25 uM incubated for 2 hrs by nephelometry; assay type: physicochemical; details: pH 7.4, 2 h
[3] = Kinetic solubility of the compound in Hanks Bile Salt Solution at 25 uM incubated for 2 hrs by nephelometry; assay type: ADME
[4] = target: Ryanodine receptor 2 (Mus musculus) (UniProt E9Q401); assay: Inhibition of RyR2 in Casq2 gene knockout mouse cardiomyocytes assessed as reduction in calcium sparks frequency at 25 uM incubated for 60 mins; assay type: cell-based; details: Cardiomyocyte
Method in brief: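 Isolated ventricular cardiomyocytes were permeabilized with saponin, which opens the sarcolemma but leaves the SR membrane intact. Cells were incubated with 25 μM compound or DMSO vehicle for 60 min (extended from the 10 min screen). RyR2 activity was read as the frequency of Ca2+ sparks relative to vehicle. Statistics were one-way ANOVA with Tukey's post hoc test.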

Chain of Ryanodine receptor 2 (Mus musculus) (E9Q401 whole entry): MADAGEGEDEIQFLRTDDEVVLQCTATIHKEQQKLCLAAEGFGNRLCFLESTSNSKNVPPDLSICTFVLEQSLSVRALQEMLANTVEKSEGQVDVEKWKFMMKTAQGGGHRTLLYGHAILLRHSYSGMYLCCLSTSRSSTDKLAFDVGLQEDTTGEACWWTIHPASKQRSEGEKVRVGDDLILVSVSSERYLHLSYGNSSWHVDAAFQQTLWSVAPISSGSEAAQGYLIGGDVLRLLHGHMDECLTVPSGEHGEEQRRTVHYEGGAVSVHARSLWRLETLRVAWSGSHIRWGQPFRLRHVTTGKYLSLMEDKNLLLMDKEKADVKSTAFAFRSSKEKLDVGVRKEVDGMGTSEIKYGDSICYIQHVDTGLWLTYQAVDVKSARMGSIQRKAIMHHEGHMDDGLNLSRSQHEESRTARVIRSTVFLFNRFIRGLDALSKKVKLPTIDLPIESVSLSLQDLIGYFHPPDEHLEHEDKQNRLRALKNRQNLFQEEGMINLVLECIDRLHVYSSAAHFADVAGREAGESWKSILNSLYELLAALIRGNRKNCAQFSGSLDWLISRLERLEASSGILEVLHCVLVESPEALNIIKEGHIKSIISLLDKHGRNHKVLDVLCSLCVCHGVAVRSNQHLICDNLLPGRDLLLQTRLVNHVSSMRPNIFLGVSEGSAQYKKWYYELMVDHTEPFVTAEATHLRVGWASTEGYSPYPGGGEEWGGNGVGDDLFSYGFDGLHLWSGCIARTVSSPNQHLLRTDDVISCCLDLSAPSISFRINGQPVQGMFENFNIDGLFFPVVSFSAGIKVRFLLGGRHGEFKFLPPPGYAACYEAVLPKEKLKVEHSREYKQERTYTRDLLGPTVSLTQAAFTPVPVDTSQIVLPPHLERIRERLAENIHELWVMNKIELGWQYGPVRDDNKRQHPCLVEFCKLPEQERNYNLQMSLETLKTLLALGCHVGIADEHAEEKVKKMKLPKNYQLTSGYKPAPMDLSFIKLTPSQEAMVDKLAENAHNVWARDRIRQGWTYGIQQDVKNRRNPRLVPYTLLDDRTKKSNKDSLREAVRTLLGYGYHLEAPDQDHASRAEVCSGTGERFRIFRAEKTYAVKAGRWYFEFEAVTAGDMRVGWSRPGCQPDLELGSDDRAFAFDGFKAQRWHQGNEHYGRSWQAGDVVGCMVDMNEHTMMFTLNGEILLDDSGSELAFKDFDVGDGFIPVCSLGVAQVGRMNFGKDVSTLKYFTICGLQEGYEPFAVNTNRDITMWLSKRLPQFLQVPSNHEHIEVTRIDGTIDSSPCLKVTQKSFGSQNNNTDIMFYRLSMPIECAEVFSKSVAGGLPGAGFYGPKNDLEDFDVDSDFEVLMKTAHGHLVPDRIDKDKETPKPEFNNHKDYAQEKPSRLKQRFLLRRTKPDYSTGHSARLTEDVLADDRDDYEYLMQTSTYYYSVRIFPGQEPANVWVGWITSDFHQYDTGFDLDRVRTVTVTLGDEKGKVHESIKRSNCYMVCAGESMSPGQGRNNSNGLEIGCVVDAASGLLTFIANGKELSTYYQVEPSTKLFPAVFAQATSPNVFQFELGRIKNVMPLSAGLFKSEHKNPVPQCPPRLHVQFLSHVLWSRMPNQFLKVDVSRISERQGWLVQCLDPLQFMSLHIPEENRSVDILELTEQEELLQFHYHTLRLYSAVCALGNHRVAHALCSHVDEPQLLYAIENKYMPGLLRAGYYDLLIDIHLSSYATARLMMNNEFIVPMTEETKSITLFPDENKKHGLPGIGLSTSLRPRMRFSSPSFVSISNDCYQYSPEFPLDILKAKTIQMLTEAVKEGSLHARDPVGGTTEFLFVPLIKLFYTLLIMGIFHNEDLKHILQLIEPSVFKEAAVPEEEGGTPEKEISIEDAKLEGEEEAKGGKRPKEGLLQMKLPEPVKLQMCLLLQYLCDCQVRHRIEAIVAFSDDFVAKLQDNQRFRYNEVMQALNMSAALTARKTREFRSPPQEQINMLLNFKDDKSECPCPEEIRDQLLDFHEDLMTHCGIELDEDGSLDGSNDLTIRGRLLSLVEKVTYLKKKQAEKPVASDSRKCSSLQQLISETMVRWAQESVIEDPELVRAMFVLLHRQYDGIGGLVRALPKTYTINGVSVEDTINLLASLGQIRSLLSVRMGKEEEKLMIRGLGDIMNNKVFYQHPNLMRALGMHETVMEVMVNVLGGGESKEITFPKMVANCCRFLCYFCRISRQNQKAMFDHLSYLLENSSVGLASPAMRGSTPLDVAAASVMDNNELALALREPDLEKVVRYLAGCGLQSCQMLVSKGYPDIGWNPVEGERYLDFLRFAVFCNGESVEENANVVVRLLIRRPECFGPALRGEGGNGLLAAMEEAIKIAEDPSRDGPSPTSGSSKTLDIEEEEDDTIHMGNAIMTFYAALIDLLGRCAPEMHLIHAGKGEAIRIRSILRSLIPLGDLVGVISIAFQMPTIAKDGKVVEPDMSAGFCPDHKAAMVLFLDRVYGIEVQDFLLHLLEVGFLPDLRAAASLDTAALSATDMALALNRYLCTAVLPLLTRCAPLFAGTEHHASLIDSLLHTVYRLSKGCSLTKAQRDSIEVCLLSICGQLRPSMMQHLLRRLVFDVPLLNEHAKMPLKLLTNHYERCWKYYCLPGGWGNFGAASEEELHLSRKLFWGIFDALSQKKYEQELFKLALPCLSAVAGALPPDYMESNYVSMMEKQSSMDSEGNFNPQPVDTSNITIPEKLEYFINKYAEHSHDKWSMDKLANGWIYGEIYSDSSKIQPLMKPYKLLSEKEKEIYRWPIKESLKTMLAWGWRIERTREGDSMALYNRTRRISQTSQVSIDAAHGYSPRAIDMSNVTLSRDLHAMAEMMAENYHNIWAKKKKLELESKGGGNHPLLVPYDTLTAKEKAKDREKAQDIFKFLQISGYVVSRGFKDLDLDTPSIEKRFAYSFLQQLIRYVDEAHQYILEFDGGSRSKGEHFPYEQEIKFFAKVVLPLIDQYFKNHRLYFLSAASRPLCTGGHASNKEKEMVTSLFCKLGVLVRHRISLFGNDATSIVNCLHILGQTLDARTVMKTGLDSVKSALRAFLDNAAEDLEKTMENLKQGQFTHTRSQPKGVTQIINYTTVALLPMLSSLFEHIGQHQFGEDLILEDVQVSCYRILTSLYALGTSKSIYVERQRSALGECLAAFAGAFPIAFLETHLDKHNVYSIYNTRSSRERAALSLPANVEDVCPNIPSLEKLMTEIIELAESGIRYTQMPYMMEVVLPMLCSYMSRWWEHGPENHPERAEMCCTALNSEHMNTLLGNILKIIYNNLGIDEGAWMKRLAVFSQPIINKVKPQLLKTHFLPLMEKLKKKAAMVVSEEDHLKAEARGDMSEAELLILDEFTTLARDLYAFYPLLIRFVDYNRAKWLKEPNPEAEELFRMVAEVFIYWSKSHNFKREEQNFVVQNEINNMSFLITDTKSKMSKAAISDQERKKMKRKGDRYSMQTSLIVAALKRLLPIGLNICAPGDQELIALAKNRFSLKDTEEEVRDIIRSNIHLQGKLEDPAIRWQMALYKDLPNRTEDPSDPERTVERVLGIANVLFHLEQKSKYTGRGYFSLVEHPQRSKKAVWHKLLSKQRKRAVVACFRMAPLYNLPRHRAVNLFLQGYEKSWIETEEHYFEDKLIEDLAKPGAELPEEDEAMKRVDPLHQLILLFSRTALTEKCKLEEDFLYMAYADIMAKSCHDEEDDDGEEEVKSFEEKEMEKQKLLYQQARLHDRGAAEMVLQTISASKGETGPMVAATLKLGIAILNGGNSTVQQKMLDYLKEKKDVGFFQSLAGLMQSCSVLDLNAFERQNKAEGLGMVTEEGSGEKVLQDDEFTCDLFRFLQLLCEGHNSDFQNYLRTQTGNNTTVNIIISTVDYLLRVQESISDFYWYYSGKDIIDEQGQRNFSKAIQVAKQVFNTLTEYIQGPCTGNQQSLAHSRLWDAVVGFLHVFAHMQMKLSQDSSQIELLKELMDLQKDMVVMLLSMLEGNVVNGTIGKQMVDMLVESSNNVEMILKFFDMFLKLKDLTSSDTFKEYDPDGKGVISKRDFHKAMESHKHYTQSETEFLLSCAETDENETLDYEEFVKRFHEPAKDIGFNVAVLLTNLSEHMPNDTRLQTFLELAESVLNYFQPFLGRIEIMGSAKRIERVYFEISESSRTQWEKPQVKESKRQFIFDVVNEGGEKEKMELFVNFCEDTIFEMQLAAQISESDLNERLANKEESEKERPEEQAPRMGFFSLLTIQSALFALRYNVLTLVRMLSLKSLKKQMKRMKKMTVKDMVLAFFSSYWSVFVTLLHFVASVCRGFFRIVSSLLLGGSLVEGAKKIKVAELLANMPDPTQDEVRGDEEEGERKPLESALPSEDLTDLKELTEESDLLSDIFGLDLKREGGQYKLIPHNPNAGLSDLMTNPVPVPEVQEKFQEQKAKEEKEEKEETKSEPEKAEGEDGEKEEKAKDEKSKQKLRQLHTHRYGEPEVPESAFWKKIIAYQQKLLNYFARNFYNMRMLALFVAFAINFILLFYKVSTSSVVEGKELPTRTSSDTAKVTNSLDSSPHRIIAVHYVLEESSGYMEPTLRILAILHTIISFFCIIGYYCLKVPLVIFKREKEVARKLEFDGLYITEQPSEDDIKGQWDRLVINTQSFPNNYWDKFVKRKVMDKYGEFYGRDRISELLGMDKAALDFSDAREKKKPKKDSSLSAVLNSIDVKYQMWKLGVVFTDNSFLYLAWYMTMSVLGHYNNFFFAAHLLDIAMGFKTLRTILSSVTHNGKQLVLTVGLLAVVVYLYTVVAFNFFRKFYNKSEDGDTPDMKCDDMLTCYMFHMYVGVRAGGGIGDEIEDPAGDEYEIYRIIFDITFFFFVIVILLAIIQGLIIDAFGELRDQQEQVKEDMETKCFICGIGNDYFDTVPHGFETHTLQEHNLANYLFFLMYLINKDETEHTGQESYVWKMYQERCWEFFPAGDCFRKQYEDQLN
Chain of Ryanodine receptor 2 (E9Q401 whole entry): as above

| inhibition [4] | Structure (SMILES) | inhibition [1] | IC50 (Ryanodine receptor 2) [nM] | Kinetic_solubility [2] | Kinetic_solubility [3] |
| --- | --- | --- | --- | --- | --- |
|  | CCCCC[C@@H]1OC(=O)[C@@H](C)N(C)C(=O)[C@H](CCCCC)OC(=O)[C@@H](C)N(C)C(=O)[C@H](CCCCC)OC(=O)[C@@H](C)N(C)C(=O)[C@H](CCCCC)OC(=O)[C@@H](C)N(C)C1=O | Active | 1890 | Soluble | Soluble |
|  | CCCCC[C@@H]1OC(=O)[C@@H](C)N(C)C(=O)[C@H](CCCCC)OC(=O)[C@@H](C)N(C)C(=O)[C@H](CCCCC)OC(=O)[C@@H](C)N(C)C1=O | Active | 3880 | Soluble | Soluble |
| inactive | CCCCC[C@H](OC(=O)[C@@H](C)N(C)C(=O)[C@H](CCCCC)OC(=O)[C@@H](C)N(C)C(=O)OC(C)(C)C)C(=O)OCc1ccccc1 |  |  |  |  |
|  | CCCCC[C@H]1OC(=O)[C@H](C)N(C)C1=O | inactive |  | Soluble | Soluble |
|  | CCCCC[C@@H]1OC(=O)[C@@H](C)N(C)C(=O)[C@H](CCCCC)OC(=O)[C@@H](C)N(C)C(=O)[C@H](CCCCC)OC(=O)[C@@H](C)N(C)C(=O)[C@H](CCCCC)OC(=O)[C@@H](C)N(C)C(=O)[C@H](CCCCC)OC(=O)[C@@H](C)N(C)C(=O)[C@H](CCCCC)OC(=O)[C@@H](C)N(C)C1=O | inactive |  | Soluble | Soluble |
| inactive | CCCCC[C@@H]1OC(=O)[C@@H](C)N(C)C(=O)[C@H](CCCCC)OC(=O)[C@@H](C)N(C)C1=O | inactive |  | Soluble | Soluble |

| Structure (SMILES) | inhibition [4] | inhibition [1] | IC50 (Ryanodine receptor 2) [nM] | Kinetic_solubility [2] | Kinetic_solubility [3] |
| --- | --- | --- | --- | --- | --- |
| CCCCC[C@@H]1OC(=O)[C@@H](C)N(C)C(=O)[C@H](CCCCC)OC(=O)[C@@H](C)N(C)C(=O)[C@H](CCCCC)OC(=O)[C@@H](C)N(C)C(=O)[C@H](CCCCC)OC(=O)[C@@H](C)N(C)C(=O)[C@H](CCCCC)OC(=O)[C@@H](C)N(C)C1=O | inactive | inactive |  | Soluble | Soluble |
